# Sampled rows, rich in hits. Any-hit rate of the full collection: about 1.8%.
# Platelet DG rel – modulates dense granule release in human platelets; human platelet-rich plasma, SFLLRN dense granule ATP release, luminescence; inhibition, %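 (compounds screened at 7.5 µM in platelet-rich plasma)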; actives 0.22% (n = 300,000); AID 1663;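 active = mean replicate score, as percent of positive control, at or above 50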
# Rce1 inh – yeast Ras-converting enzyme inhibition. Q03530. yeast membranes, quenched prenylated peptide cleavage fluorescence. calls only. actives 0.27% (n = 290,000). AID 2563;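 active = fall in fluorescence gain of 50% or more versus controls, with final raw signal at or below 3038400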;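 also: plate controls were neutral control wells for no effect and wells lacking membranes for full effect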
# Runt-CBFb FRET – inhibitors of human RUNX1 Runt domain binding to CBFb; Q01196+Q13951; Cerulean-Runt/Venus-CBFb FRET ratio 530/480, 1 h; inhibition, % at 20 µM; actives 0.46% (n = 220,000);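 active = inhibition over about 50% at 20 µM in the single-dose screen, limit read from the data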;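 also: 0% = DMSO wells and 100% = excess unlabeled CBFb competitor control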
# Target sequence (Q01196 whole entry, looked up, the tested form may be a part): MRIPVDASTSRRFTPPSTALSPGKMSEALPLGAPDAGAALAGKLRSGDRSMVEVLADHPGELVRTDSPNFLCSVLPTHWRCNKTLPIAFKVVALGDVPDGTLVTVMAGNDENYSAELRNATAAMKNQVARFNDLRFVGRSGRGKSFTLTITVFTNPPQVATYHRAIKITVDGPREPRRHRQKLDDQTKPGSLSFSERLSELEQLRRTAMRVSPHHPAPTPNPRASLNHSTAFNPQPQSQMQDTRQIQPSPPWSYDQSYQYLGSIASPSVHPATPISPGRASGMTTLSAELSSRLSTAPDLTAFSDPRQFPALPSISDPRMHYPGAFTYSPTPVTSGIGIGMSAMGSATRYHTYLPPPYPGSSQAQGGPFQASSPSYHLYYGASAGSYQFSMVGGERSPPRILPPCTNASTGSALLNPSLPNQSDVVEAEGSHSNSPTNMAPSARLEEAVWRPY
# Target sequence (Q13951 whole entry, looked up, the tested form may be a part): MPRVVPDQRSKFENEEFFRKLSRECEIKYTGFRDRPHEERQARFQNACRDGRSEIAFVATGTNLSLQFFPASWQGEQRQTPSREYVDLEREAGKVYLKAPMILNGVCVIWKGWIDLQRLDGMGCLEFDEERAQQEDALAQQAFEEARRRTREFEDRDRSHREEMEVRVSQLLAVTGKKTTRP
#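 Measured by: fluorescence energy transfer, 422 nm excitation, 530/480 nm emission; Assay system: Cerulean-Runt domain; Medium: Tris pH 7.5 buffer with BSA; Measure: loss of energy transfer signal; Controls: 5 µM unlabeled CBFb as full-inhibition high control; Incubation: protein complex preformed 1 h, compound exposure 1 h, room temperature, dark.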
# RanGTP-Imp inh – inhibitors of RanGTP-importin-beta interaction, primary screen, biochemical, FRET, CFP-Ran, YFP-importin-beta, homogeneous. actives 1.1% (n = 300,000). inhibition, % (no concentration beside the values). cell-free CFP-Ran/YFP-importin-beta FRET ratio;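 active = more than half of the replicate wells show a fall in the fluorescence ratio signal beyond about 16%, limit read from the data, passing the limit was not always enough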;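 also: 0% = DMSO wells and 100% = Ran loaded with GDP instead of GTP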
# Runt-SMMHC FRET – blocks binding of human RUNX1 Runt domain to CBFb-SMMHC; Cerulean-Runt/Venus-CBFb-SMMHC FRET ratio 530/480, 1 h; Q01196+Q13951; actives 0.74% (n = 220,000); inhibition, % at 20 µM;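 active = mean inhibition across duplicate retests at 20 µM reaching about 50%, limit read from the data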;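 also: 0% = DMSO wells and 100% = wells with excess untagged CBFb-SMMHC; inhibitors lower the FRET ratio by blocking Runt binding to CBFb-SMMHC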
# An asterisk follows results filed as active; i = inactive; · = not tested or not shown; + = active, no number.
SMILES,Platelet DG rel,Rce1 inh,Runt-CBFb FRET,RanGTP-Imp inh,Runt-SMMHC FRET
Cc1ccsc1-c1nc(C(N)=O)c2[nH]c(=O)n(-c3ccc(Cl)cc3)c2n1,13,i,0,3,5
O=C1CCC(c2ccccc2)N1C(=O)c1cccnc1 (stereo not given),1,i,-2,34*,0
COc1cc(/C=C2\CCC/C(=C\c3ccc(O)c(OC)c3)C2=O)ccc1O,4,i,·,-13,·
Nc1c(C(=O)Nc2cccc(C(=O)O)c2)sc2nc3c(cc12)CCCC3,1,+,·,-1,·
CCCCn1c(=N)c(S(=O)(=O)c2ccc(Br)cc2)cc2c(=O)n3cccc(C)c3nc21,5,i,·,0,·
O=C(CNC(=O)c1ccccc1)NC1(C(=O)NC2CCCCC2)CCCCC1,-12,i,3,2,2
CC(=O)Nc1ccc(C(=O)N(C)c2ccccc2)cc1,77*,i,2,1,1
O=C(Nc1ccccc1)c1cnc[nH]1,4,i,89*,3,0
Cc1cc(C)cc(Nc2nc(-c3ccc(S(=O)(=O)N4CCCC4)cc3)cs2)c1,-2,+,23,-1,9
CSc1nc(-c2ccccc2)nc(N2CCN(C)CC2)c1C(C)=O,1,i,-3,70*,7
O=C(CCC(=O)Nc1nnc(C2CCCCC2)s1)Nc1ccc(F)cc1,-2,i,·,8,·
CCOC(=O)C1CCN(c2cc(=O)n(-c3ccccc3Cl)c(=O)[nH]2)CC1,-2,i,-1,59*,0
COc1ccc(C(=O)NC(=S)N2CCN(c3ccccc3OC)CC2)cc1OC,-4,i,·,3,·
COc1cc(/C=C(\C#N)C(=O)Nc2cccc3ncccc23)ccc1O,15,i,84*,63*,92*
C=C(C)Cc1c(C)c(C#N)c2nc3ccccc3n2c1NCCCN(C)C,-1,i,17,38*,26
O=C(O)c1ccccc1NCCO,0,+,1,0,-4
Fc1ccccc1NC(=S)N(CCN1CCCCC1)Cc1ccco1,1,i,2,-2,5
CC(C)Oc1cccc(C(=O)NC(=S)NCc2cccnc2)c1,-4,i,0,2,4
Cc1c(Cl)cnc(NC(=O)COC(=O)c2cc3c(s2)CCC(C)C3)c1Cl (stereo not given),4,i,1,1,-4
CCN(CC)c1ccc(-c2c(C#N)c(N)nc(OC)c2C#N)cc1,-10,i,33,8,99*
COC(=O)C(CO)NC(=O)C(C)NC(=O)CNC(=O)OCc1ccccc1 (stereo not given),6,i,-1,3,0
Cn1c(NNC(=O)c2ccc(C(C)(C)C)cc2)cc(=O)n(C)c1=O,1,i,41,7,77*
O=C(Nc1cccc(C(F)(F)F)c1)c1ccc2nc(-c3ccco3)c(-c3ccco3)nc2c1,-3,i,1,47*,-13
COc1ccccc1C(=O)Nc1nc2ccccc2[nH]1,57*,i,·,1,·
Cc1nn(-c2ccccc2)c2c1P(=O)(O)/C(=C1\N(C)c3ccccc3C1(C)C)C=N2,0,i,-47,29*,-63
SMILES,Platelet DG rel,Rce1 inh,Runt-CBFb FRET,RanGTP-Imp inh,Runt-SMMHC FRET
O=C(CCN1CCC(c2ccc(Cl)s2)=N1)c1ccc(Cl)s1,9,i,-9,16*,-9
COc1ccc(NC(=O)c2ccc(COc3ccccc3OC)o2)cc1OC,3,i,-1,13*,-5
COCCNC(=O)c1ccc(Cn2c(=S)[nH]c3cc4c(cc3c2=O)OCO4)cc1,-13,i,1,4,-17
Cc1ccc(/C=C/C(=O)N2CCC(Cc3ccccc3)CC2)cc1,-19,i,-5,2,2
Cc1cccc(Nc2nnc(SC/C(O)=C(\C#N)c3nc4ccccc4[nH]3)s2)c1C,-2,i,13,26*,47
CCOc1cc(NS(=O)(=O)c2ccc(NC(C)=O)cc2)c(OCC)cc1NC(=O)C(C)C,-5,i,3,18*,8
CC1CCCN(S(=O)(=O)c2ccc(C(=O)Nc3sc4c(c3C(N)=O)CCN(C)C4)cc2)C1 (stereo not given),-17,i,·,29*,·
CC(=O)c1ccc(/C=C/c2nc3ccccc3n2C)o1,23,i,9,-54,81*

# Screening data deposited in PubChem BioAssay by several laboratories.
